Test results reported in PubChem BioAssay.
Active and inactive are the calls of the source.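 Rule for the calls, unless noted: active = fluorescence slope after compound addition differing from the mean of all screened samples at 99.7% confidence, in either direction; inactive = the rest.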

Experiments:
[1] = inhibitors of TNFa-induced NFkB p65 translocation, primary screen, imaging, HUVEC, MLSMR starter and 10KST1 sets (AID 438;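 active = inhibition above 20% together with a positive visual image hit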;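 note: compound added about 3h40 before a 20 min TNFalpha stimulation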;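 for inhibition: signal is the nuclear over cytoplasmic p65 intensity ratio per well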); conditions: HUVEC TNFa-induced p65 nuclear translocation; cell count: measured here: nuclei count (cytotoxicity indicator), at 2.08 µM; inhibition: at 2 µM, stronger effect = higher value, 0% TNFa-plus-vehicle, 100% no-TNFa wells
[2] = inhibitors of E-selectin induction by TNFa, primary screen, imaging, HUVEC, immunofluorescence, MLSMR starter and 10KST1 sets (AID 487;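 active = visually confirmed hit in the image check and inhibition above 20%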;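 for inhibition: signal is fraction of cell area covered by stained E-selectin grains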;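 for nuclei count: 100% = median nuclei count of all wells on the same plate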); conditions: HUVEC TNFalpha-induced E-selectin immunofluorescence imaging, at 2 µM; inhibition: stronger effect = higher value; nuclei count: measured here: cell number, toxicity
[3] = DUSP6 inhibitors restoring Erk phosphorylation by chemical complementation, primary imaging in DUSP6-transfected HeLa (AID 609;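 active = compounds giving at least 50% inhibition in the cell-based MKP-3 phosphatase rescue imaging test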;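 for inhibition: phospho-Erk level distribution per well compared with pooled transfected vehicle control wells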); conditions: HeLa MKP-3 transfected, phospho-Erk imaging KS statistic, at 10 µM, cells stimulated with TPA for 15 min
[4] = target: Dual specificity protein phosphatase 6 (Homo sapiens) (UniProt Q16828); assay: as above; conditions: HeLa MKP-3 transfected, phospho-Erk imaging KS statistic; at 10 µM; stronger effect = higher value; cells stimulated with TPA for 15 min
[5] = target: Voltage-gated potassium channel subunit beta-2 (Rattus norvegicus) (UniProt P62483); assay: KvBeta enzyme negative modulators, primary screen, biochemical, NADPH fluorescence (AID 622;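 active = fluorescence slope higher than the sample average by over 3 SD, cut at about -0.22 in these data, passing the limit was not always enough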;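 note: slope of raw intensity against log time taken from 70 to 1610 s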); conditions: recombinant KvBeta, 4-cyanobenzaldehyde reduction, at 10 µM, stronger effect = higher value
[6] = target: Voltage-gated potassium channel subunit beta-2 (Rattus norvegicus) (UniProt P62483); assay: KvBeta positive modulators, primary screen, biochemical, NADPH fluorescence (AID 623;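 active = NADPH fluorescence slope more negative than the mean of all samples by about 3 SD, 99.7% confidence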;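 note: fluorescence intensity change per second fitted from 20 to 320 s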); conditions: Recombinant KvBeta, NADPH fluorescence decrease slope, 10 min; at 10 µM; stronger effect = lower value
[7] = target: Alpha-2C adrenergic receptor (Homo sapiens) (UniProt P18825); assay: modulators of alpha2C/GIRK thallium flux, primary screen, cell-based, HEK293 alpha2C/GIRK1/2 (AID 624); conditions: thallium flux BTC fluorescence, at 10 µM, actives lie on both sides;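 note: slope of fluorescence ratio to pre-addition baseline per second over 15 to 24 s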
[8] = inhibitors of larval lipid processing in zebrafish, primary screen, whole organism, PED6 fluorescence, gall bladder and intestine (AID 686;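 active = a full or partial loss of lipid-probe fluorescence in the fish gall bladder, intestine or both, judged by eye; inactive = no fluorescence loss, or compound toxic to the fish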;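 note: larvae 5 to 7 days old with five fish per well; signal comes from phospholipase A2 cleavage of quenched PED6 carried via bile; overnight exposure to compound and PED6 before scoring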); conditions: Zebrafish larvae PED6 lipid processing, fluorescence scoring; screened at 20 µM (by protocol)
Outline: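 Also added: quenched phospholipase substrate PED6, 100 nM final, ingested by larvae; System: zebrafish larvae, 5-7 d; Quantity: 5 larvae per well; Compound: 20 µM single dose; Schedule: overnight compound and PED6 incubation; Read-out: visual per-well fluorescence inhibition score; Measured by: By-eye fluorescence microscopy; Medium: E3.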

[9] = inhibitors of Chlamydomonas gravitaxis, primary screen, whole organism, Chlamydomonas reinhardtii, WT vs cilia-less mutant, absorbance, 96-well (AID 463189;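 active = inhibition at or above 50% relative to wild type and mutant plate controls; inactive = inhibition below 50%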;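 note: 0% = wild type cc124 cells in DMSO and 100% = ciliumless bld1 mutant cells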); conditions: OD600 absorbance, 2 days, at 10 µM, stronger effect = higher value
[10] = measured here: cell density z-score
[11] = measured here: nuclear c-Myc green intensity z-score
[12] = measured here: nuclear pErk red intensity z-score, stronger effect = higher value

Sequence of Voltage-gated potassium channel subunit beta-2 (Rattus norvegicus) (P62483 whole entry, looked up): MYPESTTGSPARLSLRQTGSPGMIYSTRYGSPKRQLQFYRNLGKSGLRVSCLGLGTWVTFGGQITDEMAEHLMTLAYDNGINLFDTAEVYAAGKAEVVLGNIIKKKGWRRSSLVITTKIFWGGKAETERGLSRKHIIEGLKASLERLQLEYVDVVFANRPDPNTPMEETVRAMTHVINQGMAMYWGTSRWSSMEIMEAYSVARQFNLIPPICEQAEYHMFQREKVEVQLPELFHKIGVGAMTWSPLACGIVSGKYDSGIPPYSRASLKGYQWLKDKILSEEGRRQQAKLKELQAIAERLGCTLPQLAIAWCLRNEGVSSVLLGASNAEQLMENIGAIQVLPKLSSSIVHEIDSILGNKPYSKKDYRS
Sequence of Dual specificity protein phosphatase 6 (Homo sapiens) (Q16828 whole entry, looked up): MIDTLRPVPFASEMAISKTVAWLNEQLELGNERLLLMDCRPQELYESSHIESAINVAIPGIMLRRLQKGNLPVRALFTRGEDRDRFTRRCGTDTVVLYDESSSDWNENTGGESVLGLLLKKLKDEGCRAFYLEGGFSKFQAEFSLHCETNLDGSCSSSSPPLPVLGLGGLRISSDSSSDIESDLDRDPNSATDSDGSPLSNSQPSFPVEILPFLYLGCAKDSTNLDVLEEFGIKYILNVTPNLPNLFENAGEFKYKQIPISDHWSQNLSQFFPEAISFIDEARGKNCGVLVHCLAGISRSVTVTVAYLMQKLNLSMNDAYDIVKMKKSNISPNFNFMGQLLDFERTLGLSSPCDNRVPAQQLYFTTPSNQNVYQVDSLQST
Sequence of Alpha-2C adrenergic receptor (Homo sapiens) (P18825 whole entry, looked up): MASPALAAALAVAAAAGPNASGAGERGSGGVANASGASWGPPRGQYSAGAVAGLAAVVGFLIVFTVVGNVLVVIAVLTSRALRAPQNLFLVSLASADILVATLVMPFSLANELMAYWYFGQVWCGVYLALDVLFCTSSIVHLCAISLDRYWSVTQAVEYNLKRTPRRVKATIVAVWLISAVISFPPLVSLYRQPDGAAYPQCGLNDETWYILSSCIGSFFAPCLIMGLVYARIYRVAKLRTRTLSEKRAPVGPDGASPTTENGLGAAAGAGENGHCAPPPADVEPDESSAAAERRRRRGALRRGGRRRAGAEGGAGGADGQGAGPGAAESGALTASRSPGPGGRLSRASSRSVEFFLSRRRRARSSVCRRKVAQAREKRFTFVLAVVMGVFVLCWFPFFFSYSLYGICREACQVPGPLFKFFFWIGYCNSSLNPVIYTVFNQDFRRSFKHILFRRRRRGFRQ

Row | Compound | cell count [1] | inhibition [1] | inhibition [2] | nuclei count [2] [%] | z-score [3, 10] | z-score [3, 11] | z-score [3, 12] | inhibition [4] | fluorescence slope [5] | NADPH fluorescence slope [6] | slope [7] | outcome [8] | inhibition [9]
1 | CCOC(=O)CCc1c(C)c(C#N)c2nc3ccccc3n2c1-n1ccnc1 | 559 | -4.6% (inactive) | -37.8% (inactive) | 140 | 1.11 | -0.305 | 0.783 | 25.8% (inactive) | -0.172 (inactive) | -3.3e-07 (inactive) | 0.0062 (inactive) | inactive | -3.19% (inactive)
2 | CC(=O)c1cc(C#N)c(SCc2ccncc2)nc1C | 591 | -18.5% (inactive) | 40% (inactive) | 122 | 1.87 | -0.619 | 1.67 | -2.29% (inactive) | -0.548 (inactive) | -8.8e-06 (inactive) | 0.00573 (inactive) | inactive | -20.5% (inactive)
3 | N#Cc1c(SCC(=O)O)nc(N2CCCCC2)c2c1CCCC2 | 555 | 7.3% (inactive) | -50% (inactive) | 123 | 0.186 | -1.79 | 0.996 | 16.8% (inactive) | -0.535 (inactive) | -4.5e-05 (inactive) | 0.00499 (inactive) | inactive | 6.88% (inactive)
4 | CCOC(=O)C1CCCN(c2nc3ccccc3nc2C(C#N)C(=O)OC(C)C)C1 (stereo unspecified) | 547 | -8.3% (inactive) | 14.3% (inactive) | 143 | -1.02 | 0.486 | -0.3 | -7.86% (inactive) | -0.504 (inactive) | -3.6e-05 (inactive) | 0.00207 (inactive) | inactive | 25.2% (inactive)
5 | COC(=O)CN(c1nc(C)cc(OC)n1)S(=O)(=O)c1ccccc1 | 568 | -3.9% (inactive) | -82.4% (inactive) | 122 | -1.67 | 0.823 | -0.13 | 3.56% (inactive) | -0.391 (inactive) | -2.2e-05 (inactive) | 0.00529 (inactive) | inactive | -16.2% (inactive)
6 | COCCCNC(=O)C(C#N)c1nc2ccccc2nc1N1CCCC1 (stereo unspecified) | 459 | 12.6% (inactive) | -130% (inactive) | 156 | 1.4 | 0.549 | -0.292 | 7.83% (inactive) | -0.000219 (active) | 0 (inactive) | 0.0065 (inactive) | inactive | -2.67% (inactive)
7 | COc1ccc(/C(O)=C2/C(=O)C(=O)N(c3ncccn3)C2c2ccc(OC)c(OC)c2)cc1 (stereo unspecified) | 584 | -2.6% (inactive) | -34.9% (inactive) | 176 | -1.58 | 0.795 | 2.34 | 0.671% (inactive) | -0.352 (inactive) | -4.6e-05 (inactive) | 0.0049 (inactive) | inactive | 3.9% (inactive)
8 | CCOc1nnnc2c1sc1nc(N3CCOCC3)c3c(c12)CC(C)(C)OC3 | 579 | -3.2% (inactive) | -78.7% (inactive) | 116 | -0.458 | -0.399 | -0.83 | -6.86% (inactive) | -0.35 (inactive) | 1.4e-05 (inactive) | 0.00623 (inactive) | inactive | -7.31% (inactive)
9 | CSc1nc(NC(C)=O)nc(C)c1Cl | 555 | 1.9% (inactive) | 33.2% (inactive) | 97.7 | -0.722 | 0.648 | -0.574 | 1.48% (inactive) | -0.343 (inactive) | -7.4e-06 (inactive) | 0.00457 (inactive) | inactive | 37.7% (inactive)
10 | COc1ccccc1C1/C(=C(/O)c2cnn(-c3ccccc3)c2C)C(=O)C(=O)N1CCN(C)C (stereo unspecified) | 498 | -0.5% (inactive) | -189% (inactive) | 132 | 0.414 | -0.415 | -0.719 | 10.5% (inactive) | -0.558 (inactive) | -7e-05 (inactive) | 0.00448 (inactive) | inactive; toxic | -1.15% (inactive)
11 | CCn1cc(C(=O)NCc2ccccn2)c(=O)c2cc(F)c(N3CCN(C)CC3)cc21 | 461 | -3.5% (inactive) | -38.2% (inactive) | 185 | -1.96 | 2.4 | 0.403 | -0.624% (inactive) | -0.292 (inactive) | -3e-05 (inactive) | 0.00581 (inactive) | inactive | 6.37% (inactive)
12 | COC(=O)CN(c1nc(C)c(Br)c(OC)n1)S(=O)(=O)c1ccc(C)cc1 | 598 | 6.5% (inactive) | -10.9% (inactive) | 142 | 0.877 | 0.344 | 0.387 | 9.82% (inactive) | -0.379 (inactive) | -2.1e-05 (inactive) | 0.0055 (inactive) | inactive | -5.5% (inactive)
13 | Cc1ccc2[nH]c3c(N4CCN(Cc5ccc6c(c5)OCO6)CC4)ncnc3c2c1 | 390 | -21.4% (inactive) | -47.6% (inactive) | 168 | -0.222 | 0.595 | -3.73 | -3.5% (inactive) | -0.396 (inactive) | -0.000159 (inactive) | 0.00427 (inactive) | inactive; toxic | 140% (active)
14 | CCOC(=O)c1cc2cc(OC)ccc2[nH]1 | 596 | -5.3% (inactive) | -44.6% (inactive) | 87.4 | -0.384 | 1.83 | 0.163 | 5.57% (inactive) | -0.497 (inactive) | -9.6e-05 (inactive) | 0.00467 (inactive) | inactive | 26.5% (inactive)
15 | O=C(Nc1ncn[nH]1)c1c(Cl)ccc(Cl)c1Cl | 597 | -1.6% (inactive) | 20% (inactive) | 162 | -1.37 | 0.992 | 0.69 | -15% (inactive) | -0.362 (inactive) | -8.7e-06 (inactive) | 0.00528 (inactive) | inactive | 0.721% (inactive)
16 | Fc1ccc2[nH]c3c(N4CCN(c5ccccc5)CC4)ncnc3c2c1 | 424 | 5.2% (inactive) | -109% (inactive) | 93.6 | -1.72 | -0.345 | 0.928 | 6.04% (inactive) | -0.334 (inactive) | 6.6e-06 (inactive) | 0.005 (inactive) | inactive | -1.66% (inactive)
17 | OC1(c2cccc(C(F)(F)F)c2)CCN(c2ncnc3c2[nH]c2ccccc23)CC1 | 447 | -2.9% (inactive) | -95% (inactive) | 165 | -0.506 | 1.11 | -2.96 | 34.7% (inactive) | -0.454 (inactive) | -5.6e-05 (inactive) | 0.0037 (inactive) | inactive | 19.3% (inactive)
18 | CN1C(=O)C2(N=c3ccccc3=N2)c2ccccc21 | 527 | -4.5% (inactive) | -152% (inactive) | 209 | -0.677 | 0.303 | 0.421 | 7.73% (inactive) | -0.482 (inactive) | -4.4e-05 (inactive) | 0.00491 (inactive) | inactive | 9.55% (inactive)
19 | COc1ccc(-c2nnc3sc(-c4ccccc4OC)nn23)cc1 | 615 | -8.4% (inactive) | -30.4% (inactive) | 153 | 0.537 | -0.23 | -1.1 | -11.5% (inactive) | -0.413 (inactive) | -4.4e-05 (inactive) | 0.00877 (inactive) | inactive | 12.7% (inactive)
20 | Cn1nnnc1-c1cc(Br)ccc1NC(=O)c1ccccc1 | 397 | -1.8% (inactive) | -2.9% (inactive) | 93.6 | -0.94 | 1.01 | -1.17 | -8.27% (inactive) | -0.39 (inactive) | 7.2e-07 (inactive) | 0.00973 (inactive) | inactive | -4.44% (inactive)
21 | O=C(NC1CCCCC1)N1CCSC1=Nc1ccccc1 | 490 | -27.8% (inactive) | -420% (inactive) | 202 | 0.92 | -1.53 | 0.173 | 24.4% (inactive) | -0.495 (inactive) | -9.6e-05 (inactive) | 0.00417 (inactive) | inactive | 11.3% (inactive)
22 | O=C(c1ccccc1)C(CCC(CN1CCOCC1)C(=O)c1ccccc1)CN1CCOCC1 (stereo unspecified) | 588 | -0.1% (inactive) | -9.4% (inactive) | 109 | 0.046 | -0.626 | 1.7 | 1.75% (inactive) | -0.59 (inactive) | -1.8e-05 (inactive) | 0.00635 (inactive) | inactive | 24.8% (inactive)
23 | CCn1c(SC(C)C(=O)O)nc2sc3c(c2c1=O)CCC3 (stereo unspecified) | 614 | -11.3% (inactive) | 46% (inactive) | 108 | 0.34 | -0.588 | -0.0983 | -2.29% (inactive) | -0.401 (inactive) | -3.8e-05 (inactive) | 0.0197 (active) | inactive | 7.74% (inactive)
24 | CCCOc1ccc(N2C(=O)CC(N(Cc3ccc(S(N)(=O)=O)cc3)C(=O)CC)C2=O)cc1 (stereo unspecified) | 441 | -4.6% (inactive) | -308% (inactive) | 184 | -0.613 | 0.516 | 0.905 | -7.28% (inactive) | -0.326 (inactive) | 1.9e-05 (inactive) | 0.00479 (inactive) | inactive | 2.36% (inactive)
25 | Brc1ccc(-c2cnc3n2CCCC3)cc1 | 363 | -4.2% (inactive) | -15.9% (inactive) | 108 | 0.187 | 2.77 | -1.27 | 5.65% (inactive) | -0.46 (inactive) | -0.000301 (inactive) | 0.00468 (inactive) | inactive | 142% (active)
26 | CC(C)(C)c1ccc(C(=O)C=[N+]=[N-])cc1 | 519 | -4.7% (inactive) | -112% (inactive) | 60.8 | -1.12 | -0.668 | -0.2 | 3.97% (inactive) | -0.524 (inactive) | -6.4e-05 (inactive) | 0.00701 (inactive) | inactive | 2.22% (inactive)
27 | c1coc(-c2nnc3sc(C4CCCCC4)nn23)c1 | 653 | -0.1% (inactive) | -85.2% (inactive) | 170 | -0.617 | -0.759 | -0.627 | 1.12% (inactive) | -0.451 (inactive) | -0.000143 (inactive) | 0.00424 (inactive) | inactive | 77.6% (active)
